Measurements: ChEMBL document CHEMBL4118065, “Design, synthesis and antimycobacterial activity of novel imidazo[1,2-a]pyridine-3-carboxamide derivatives” (Eur J Med Chem, 2017)
In brackets after ≈: the same amount, converted by molar mass.

Assays:
[1] = tested on: Mycobacterium tuberculosis; assay: Antimycobacterial activity against Mycobacterium tuberculosis H37Rv ATCC 27294 after 7 days by microplate Alamar blue assay; format: functional; conditions: H37Rv ATCC 27294, 168 h
In short: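 MABA against replicating M. tuberculosis. Cells grown to late log phase (70–100 Klett units) in 7H9 broth with 0.2% glycerol, 0.05% Tween 80 and 10% ADC. They were washed in PBS, filtered (8 µm) and frozen. Twofold compound dilutions received 2×10^5 CFU per well at 37 °C. Tween 80 and Alamar blue were added on day 7, then 16–24 h more. Fluorescence read at 530/590 nm. MIC = lowest concentration giving ≥90% fluorescence reduction versus bacterium-only controls.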

[2] = Cytotoxicity against African green monkey Vero cells assessed as decrease in cell viability after 72 hrs by MTT assay; format: cell-based; conditions: chlorocebus sabaeus
In short: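 Vero cells grown in MEM with Earle's salts plus 10% FBS, 37 °C, 5% CO2; seeded at 1 × 10⁴ cells per well, allowed 24 h recovery, then medium replaced with assay medium with or without compound (1000 to 4 μg/mL). After 72 h exposure, viability read by MTT; CC50 calculated by Bliss analysis.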

[3] = Selectivity index, ratio of CC50 for African green monkey Vero cells to MIC=>90 for Mycobacterium tuberculosis H37Rv ATCC 27294; format: toxicity; conditions: read-out: Selectivity Index
In short: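 Vero cells in MEM with Earle's salts and 10% FBS, 37 °C, 5% CO₂. Seeded at 1×10⁴ cells/well and recovered 24 h. Exposed to compound at 1000 to 4 μg/mL for 72 h. Viability by MTT. CC50 by Bliss analysis. SI is CC50 divided by MABA MIC against H37Rv ATCC 27294.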

SMILES	MIC90 [1]	CC50 at 72 h [2]	selectivity ratio [3]
Cc1ccc2nc(C)c(C(=O)NCCNc3ccc([N+](=O)[O-])cc3)n2c1	> 90 µM		
Cc1ccc2nc(C)c(C(=O)NCCCNc3ccc(F)cc3)n2c1	1.47 µM (≈ 0.5 µg/mL)		
NNC(=O)c1ccncc1 [ISONIAZID]	0.36 µM (≈ 0.0494 µg/mL)		
Cc1ccn2c(C(=O)NCCCNc3ccccc3)c(C)nc2c1	12.4 µM (≈ 4.01 µg/mL)		
Cc1ccc2nc(C)c(C(=O)NCCOCc3ccccc3)n2c1	1.93 µM (≈ 0.624 µg/mL)		
Cc1ccc2nc(C)c(C(=O)N3CCN(c4ccc([N+](=O)[O-])cc4)CC3)n2c1	84.4 µM (≈ 32 µg/mL)		
Cc1ccn2c(C(=O)NCCCNc3ccc(C(C)(C)C)cc3)c(C)nc2c1	10.6 µM (≈ 4 µg/mL)		
Cc1ccc2nc(C)c(C(=O)NCCNc3ccc(Cl)c(F)c3)n2c1	1.39 µM (≈ 0.502 µg/mL)		
Cc1ccc2nc(C)c(C(=O)NCCNc3ccccc3F)n2c1	0.76 µM (≈ 0.248 µg/mL)		
Cc1ccc2nc(C)c(C(=O)NCCCNc3ccc(C(C)(C)C)cc3)n2c1	1.32 µM (≈ 0.5 µg/mL)		
Cc1ccc2nc(C)c(C(=O)NCCOc3ccc(Br)cc3)n2c1	0.038 µM (≈ 0.0148 µg/mL)		
COc1ccc(NCCNC(=O)c2c(C)nc3ccc(C)cn23)cc1	0.044 µM (≈ 0.0149 µg/mL)	193 µM	4400
Cc1ccc2nc(C)c(C(=O)NCCNc3ccc(C)c(C)c3)n2c1	0.18 µM (≈ 0.0606 µg/mL)		
Cc1ccc2nc(C)c(C(=O)NCCNCc3ccc(Br)cc3)n2c1	9.97 µM (≈ 4 µg/mL)		
Cc1ccc2nc(C)c(C(=O)NCCNc3ccc(C(C)(C)C)cc3)n2c1	0.041 µM (≈ 0.0149 µg/mL)	57.6 µM	1400
Cc1ccc2nc(C)c(C(=O)N3CCN(c4ccc(F)cc4F)CC3)n2c1	> 86 µM		
Cc1ccc2nc(C)c(C(=O)NCCNc3ccc(Br)cc3)n2c1	0.64 µM (≈ 0.248 µg/mL)		
CO[C@H]1/C=C/O[C@@]2(C)Oc3c(C)c(O)c4c(O)c(c(/C=N/N5CCN(C)CC5)c(O)c4c3C2=O)NC(=O)/C(C)=C\C=C\[C@H](C)[C@H](O)[C@@H](C)[C@@H](O)[C@@H](C)[C@H](OC(C)=O)[C@@H]1C [RIFAMPIN]	0.071 µM (≈ 0.0584 µg/mL)		
Cc1ccc2nc(C)c(C(=O)N3CCN(c4ccncc4)CC3)n2c1	95 µM (≈ 31.9 µg/mL)		
COc1ccc(NCCNC(=O)c2c(C)nc3cc(C)ccn23)cc1	47.3 µM (≈ 16 µg/mL)		

SMILES	MIC90 [1]	CC50 at 72 h [2]	selectivity ratio [3]
Cc1ccc2nc(C)c(C(=O)NCCNc3ccc(F)cc3)n2c1	1.53 µM (≈ 0.499 µg/mL)		
Cc1ccc2nc(C)c(C(=O)N3CCN(c4ccccc4)CC3)n2c1	95.4 µM (≈ 31.9 µg/mL)		
Cc1ccn2c(C(=O)NCCCNc3ccc([N+](=O)[O-])cc3)c(C)nc2c1	> 87 µM		
Cc1ccc2nc(C)c(C(=O)N3CCC(c4ccc(F)cc4)CC3)n2c1	90.3 µM (≈ 31.7 µg/mL)		
Cc1ccc2nc(C)c(C(=O)NCCCNc3ccccc3)n2c1	6.21 µM (≈ 2 µg/mL)		
Cc1ccc2nc(C)c(C(=O)NCCNc3ccccc3)n2c1	0.81 µM (≈ 0.25 µg/mL)		
Cc1ccc2nc(C)c(C(=O)N3CCN(c4ccccc4F)CC3)n2c1	> 90 µM		
Cc1ccc2nc(C)c(C(=O)NCCNCc3ccccc3)n2c1	49.6 µM (≈ 16 µg/mL)		
Cc1ccc2nc(C)c(C(=O)NCCNc3cccc(C(F)(F)F)c3)n2c1	5.31 µM (≈ 2 µg/mL)		
Cc1ccc2nc(C)c(C(=O)N3CCN(c4ccc(Cl)cc4)CC3)n2c1	43.5 µM (≈ 16 µg/mL)		
Cc1ccc2nc(C)c(C(=O)NCCOCc3ccc(Br)cc3)n2c1	0.62 µM (≈ 0.249 µg/mL)		
Cc1ccc2nc(C)c(C(=O)NCCCOc3ccc(Br)cc3)n2c1	0.62 µM (≈ 0.249 µg/mL)		
Cc1ccc2nc(C)c(C(=O)N3CCN(c4ccc(Br)cc4)CC3)n2c1	> 77 µM		
Cc1ccc(N2CCN(C(=O)c3c(C)nc4ccc(C)cn34)CC2)cc1	46 µM (≈ 16 µg/mL)		
Cc1ccc2nc(C)c(C(=O)NCCNc3ccc(C(F)(F)F)cc3)n2c1	42.5 µM (≈ 16 µg/mL)		
Cc1ccc2nc(C)c(C(=O)N3CCN(c4ccccn4)CC3)n2c1	> 95 µM		
COc1ccc(N2CCN(C(=O)c3c(C)nc4ccc(C)cn34)CC2)cc1	> 87 µM		
Cc1ccc2nc(C)c(C(=O)N3CCN(c4ccc(F)cc4)CC3)n2c1	90.3 µM (≈ 31.8 µg/mL)		
Cc1ccc2nc(C)c(C(=O)NCCCNc3ccc([N+](=O)[O-])cc3)n2c1	> 87 µM		
Cc1ccc2nc(C)c(C(=O)NCCN3CCN(c4ccccc4)CC3)n2c1	0.66 µM (≈ 0.249 µg/mL)		
